ChEMBL document CHEMBL1158824, “Using jasplakinolide to turn on pathways that enable the isolation of new chaetoglobosins from Phomospis asparagi” (J Nat Prod, 2005)
The source made the active and inactive calls. The calls are words filed in the database; no cut-off is given here.

What was measured:
MC-38 = assay: Cytotoxicity against mouse C38 cells assessed as zone units at 15 ug/disk by disk diffusion soft agar assay; format: functional
How it was run: (§1)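 Disk diffusion soft agar colony formation assay at 15 μg/disk; cytotoxicity read as zone units. Cells: L1210 murine leukemia, C38 murine colon, CFU-GM normal bone marrow. Samples called solid tumor selective when the solid tumor zone exceeds the normal-cell or leukemia zone by more than 250 units.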

L1210 = assay: Cytotoxicity against mouse L1210 cells assessed as zone units at 15 ug/disk by disk diffusion soft agar assay; format: functional; how it was run: as §1
[1] = Cytotoxicity against mouse CFU-GM cells assessed as zone units at 15 ug/disk by disk diffusion soft agar assay; format: cell-based; how it was run: as §1
A10 [2] = assay: Antimicrofilament activity in rat A10 cells assessed as loss of microfilament at 2.5 ug/ml by rhodamine-phalloidin staining; format: functional, cell-based
How it was run: (§2)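 A-10 rat aortic smooth muscle cells treated with compound, then fixed; microfilament network scored as loss, additional loss, total loss, or cell loss, at the concentration given in each line.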

A10 [3] = assay: Antimicrofilament activity in rat A10 cells assessed as loss of microfilament at 1 ug/ml by rhodamine-phalloidin staining; format: functional, cell-based; how it was run: as §2
A10 [4] = assay: Antimicrofilament activity in rat A10 cells assessed as total loss of microfilament at 5 ug/ml by rhodamine-phalloidin staining; format: functional, cell-based; how it was run: as §2
A10 [5] = assay: Antimicrofilament activity in rat A10 cells assessed as loss of microfilament at 15 ug/ml by rhodamine-phalloidin staining; format: functional, cell-based; how it was run: as §2
A10 [6] = assay: Antimicrofilament activity in rat A10 cells assessed as loss of microfilament at 10 ug/ml by rhodamine-phalloidin staining; format: functional, cell-based; how it was run: as §2
A10 [7] = assay: Antimicrofilament activity in rat A10 cells assessed as cell loss at 15 ug/ml by rhodamine-phalloidin staining; format: functional, cell-based; how it was run: as §2
A10 [8] = assay: Antimicrofilament activity in rat A10 cells assessed as cell loss at 10 ug/ml by rhodamine-phalloidin staining; format: functional, cell-based; how it was run: as §2
A10 [9] = assay: Antimicrofilament activity in rat A10 cells assessed as cell loss at 25 ug/ml by rhodamine-phalloidin staining; format: functional, cell-based; how it was run: as §2
A10 [10] = assay: Antimicrofilament activity in rat A10 cells assessed as total loss of microfilament at 25 ug/ml by rhodamine-phalloidin staining; format: functional, cell-based; how it was run: as §2

Row | Structure (SMILES) | Activity (MC-38) | Activity (L1210) | Activity [1] | Activity (A10 [2]) | Activity (A10 [3]) | Activity (A10 [4]) | Activity (A10 [5]) | Activity (A10 [6]) | Activity (A10 [7]) | Activity (A10 [8]) | Activity (A10 [9]) | Activity (A10 [10])
1 | CC[C@@H]1C(C)=C[C@@H]2/C=C/C[C@H](C)/C=C(\C)[C@@H](O)C(=O)/C=C/C(=O)[C@]23C(=O)N[C@@H]([C@H](C)c2c[nH]c4ccccc24)[C@H]13 | 350 Zone units | 250 Zone units | 250 Zone units | – | – | – | – | – | – | – | – | –
2 | CC[C@@H]1C(C)=C[C@@H]2/C=C/C[C@H](C)/C=C(\C)[C@@H](O)[C@@H](O)/C=C/C(=O)[C@]23C(=O)N[C@@H]([C@H](C)c2c[nH]c4ccccc24)[C@H]13 | 400 Zone units | 500 Zone units | 500 Zone units | Active | Active | Active | – | – | – | – | – | –
3 | CC[C@@H]1C(C)=C[C@@H]2/C=C/C[C@H](C)/C=C(\C)CC/C=C/C(=O)[C@]23C(=O)N[C@@H]([C@H](C)c2c[nH]c4ccccc24)[C@H]13 | 150 Zone units | – | – | – | – | – | Active | Active | Active | Active | Active | Active
